pKi: −log10 of the molar value.
target: Mu-type opioid receptor (Cavia porcellus) (UniProt P97266); assay: Antagonist potency was determined as the ratio of [antagonist] to (IC50 ratio-1) for Opioid receptor mu 1; format: functional; details: not given
Method in brief: (§1)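 Ke (nM) = [antagonist]/(IC50 ratio − 1). IC50 ratio is agonist IC50 with antagonist over the control IC50 in the same preparation. Antagonist preincubated 15 min. Agonists: DADLE in mouse vas deferens (δ); morphine (μ) and ethylketazocine (κ) in guinea pig ileum. n ≥ 3.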

Sequence of Mu-type opioid receptor (Cavia porcellus) (P97266 whole entry): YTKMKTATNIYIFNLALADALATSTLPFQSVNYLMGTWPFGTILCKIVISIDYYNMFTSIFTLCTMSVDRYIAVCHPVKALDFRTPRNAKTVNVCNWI

Structure (SMILES) | Ke [nM]
Oc1ccc2c3c1O[C@H]1c4[nH]c5c(F)cccc5c4C[C@@]4(O)[C@@H](C2)N(CC2CC2)CC[C@]314 | 23
C=CCN1CC[C@]23c4c5ccc(O)c4O[C@H]2c2[nH]c4ccccc4c2C[C@@]3(O)[C@H]1C5 | > 714
Oc1ccc2c3c1O[C@H]1c4[nH]c5c(ccc6ccccc65)c4C[C@@]4(O)[C@@H](C2)N(CC2CC2)CC[C@]314 | > 500
Oc1ccc2c3c1O[C@H]1c4[nH]c5c(Br)cccc5c4C[C@@]4(O)[C@@H](C2)N(CC2CC2)CC[C@]314 | 83

target: T1, Kappa-type opioid receptor (Cavia porcellus, UniProt P41144); assay: Binding affinity was measured by the displacement of [3H]- EK in guinea pig brain membrane of Opioid receptor kappa 1; format: cell membranes; details: not given
T1 sequence (P41144 whole entry): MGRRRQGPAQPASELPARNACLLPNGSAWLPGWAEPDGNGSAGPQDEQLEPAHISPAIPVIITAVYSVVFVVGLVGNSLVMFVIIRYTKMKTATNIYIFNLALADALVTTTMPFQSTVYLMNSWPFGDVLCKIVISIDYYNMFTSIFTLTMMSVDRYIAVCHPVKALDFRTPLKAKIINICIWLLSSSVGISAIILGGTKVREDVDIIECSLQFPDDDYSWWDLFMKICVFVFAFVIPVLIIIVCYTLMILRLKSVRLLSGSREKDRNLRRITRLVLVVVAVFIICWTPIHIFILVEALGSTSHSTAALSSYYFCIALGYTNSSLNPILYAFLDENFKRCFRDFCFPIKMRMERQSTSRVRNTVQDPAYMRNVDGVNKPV
Method in brief: (§2)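 Radioligand displacement from guinea pig brain membranes, modified Werling method. μ sites: [3H]DAMGO. δ sites: [3H]DADLE with 1 μM DAMGO. κ sites: [3H]ethylketazocine with 1 μM DAMGO.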

Structure (SMILES) | pKi
Oc1ccc2c3c1O[C@H]1c4[nH]c5c(F)cccc5c4C[C@@]4(O)[C@@H](C2)N(CC2CC2)CC[C@]314 | 6.49
C=CCN1CC[C@]23c4c5ccc(O)c4O[C@H]2c2[nH]c4ccccc4c2C[C@@]3(O)[C@H]1C5 | 6.49
Oc1ccc2c3c1O[C@H]1c4[nH]c5c(Br)cccc5c4C[C@@]4(O)[C@@H](C2)N(CC2CC2)CC[C@]314 | 6.48

target: Kappa-type opioid receptor (Cavia porcellus) (UniProt P41144); assay: Opioid receptor kappa 1 antagonistic activity was measured by the displacement of ethylketazocine in the guinea pig ileum at a concentration of 100 nM; format: functional, tissue-based; details: not given
Sequence (P41144 whole entry): as above
Method in brief: (§3)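 Guinea pig ileum. Antagonist (nM, as stated on line) incubated 15 min before testing. Agonists: morphine (μ) and ethylketazocine (κ).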

Structure (SMILES) | IC50 ratio
Oc1ccc2c3c1O[C@H]1c4[nH]c5c(F)cccc5c4C[C@@]4(O)[C@@H](C2)N(CC2CC2)CC[C@]314 | 1.3
C=CCN1CC[C@]23c4c5ccc(O)c4O[C@H]2c2[nH]c4ccccc4c2C[C@@]3(O)[C@H]1C5 | 2.2
Oc1ccc2c3c1O[C@H]1c4[nH]c5c(ccc6ccccc65)c4C[C@@]4(O)[C@@H](C2)N(CC2CC2)CC[C@]314 | 0.9
Oc1ccc2c3c1O[C@H]1c4[nH]c5c(Br)cccc5c4C[C@@]4(O)[C@@H](C2)N(CC2CC2)CC[C@]314 | 1.7

target: Delta-type opioid receptor (Mus musculus) (UniProt P32300); assay: Antagonist potency was determined as the ratio of [antagonist] to (IC50 ratio-1) for opioid receptor delta 1; format: functional; details: not given; method in brief: as §1
Sequence (P32300 whole entry): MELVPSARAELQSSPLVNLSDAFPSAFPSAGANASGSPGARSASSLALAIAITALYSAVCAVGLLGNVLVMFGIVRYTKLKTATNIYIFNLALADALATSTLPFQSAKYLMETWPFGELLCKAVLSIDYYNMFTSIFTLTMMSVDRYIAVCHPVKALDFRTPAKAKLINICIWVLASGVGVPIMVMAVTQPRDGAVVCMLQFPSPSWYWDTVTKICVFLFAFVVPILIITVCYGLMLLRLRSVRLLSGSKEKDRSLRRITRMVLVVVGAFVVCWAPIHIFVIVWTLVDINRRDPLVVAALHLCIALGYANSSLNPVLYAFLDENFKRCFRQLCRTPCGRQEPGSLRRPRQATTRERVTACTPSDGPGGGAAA

Structure (SMILES) | Ke [nM]
Oc1ccc2c3c1O[C@H]1c4[nH]c5c(F)cccc5c4C[C@@]4(O)[C@@H](C2)N(CC2CC2)CC[C@]314 | 0.35
C=CCN1CC[C@]23c4c5ccc(O)c4O[C@H]2c2[nH]c4ccccc4c2C[C@@]3(O)[C@H]1C5 | 1.1
Oc1ccc2c3c1O[C@H]1c4[nH]c5c(ccc6ccccc65)c4C[C@@]4(O)[C@@H](C2)N(CC2CC2)CC[C@]314 | 9
Oc1ccc2c3c1O[C@H]1c4[nH]c5c(Br)cccc5c4C[C@@]4(O)[C@@H](C2)N(CC2CC2)CC[C@]314 | 1.2

target: Delta-type opioid receptor (Mus musculus) (UniProt P32300); assay: Opioid receptor delta 1 antagonistic activity was measured by the displacement of DADLE in the mouse vas deferens at a concentration of 100 nM; format: functional; details: not given
Method in brief: (§4)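 Mouse vas deferens. Antagonist (nM, as stated on line) incubated with the preparation 15 min before testing. δ agonist [D-Ala2,D-Leu5]enkephalin.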

Structure (SMILES) | IC50 ratio
Oc1ccc2c3c1O[C@H]1c4[nH]c5c(F)cccc5c4C[C@@]4(O)[C@@H](C2)N(CC2CC2)CC[C@]314 | 287
C=CCN1CC[C@]23c4c5ccc(O)c4O[C@H]2c2[nH]c4ccccc4c2C[C@@]3(O)[C@H]1C5 | 93
Oc1ccc2c3c1O[C@H]1c4[nH]c5c(ccc6ccccc65)c4C[C@@]4(O)[C@@H](C2)N(CC2CC2)CC[C@]314 | 12.1
Oc1ccc2c3c1O[C@H]1c4[nH]c5c(Br)cccc5c4C[C@@]4(O)[C@@H](C2)N(CC2CC2)CC[C@]314 | 85

target: Kappa-type opioid receptor (Cavia porcellus) (UniProt P41144); assay: Opioid receptor kappa antagonistic activity was measured by the displacement of ethylketazocine in the guinea pig ileum at a concentration of 100 nM; format: functional, tissue-based; details: not given; method in brief: as §3

Structure (SMILES) | IC50 ratio
Oc1ccc2c3c1O[C@H]1c4[nH]c5c(F)cccc5c4C[C@@]4(O)[C@@H](C2)N(CC2CC2)CC[C@]314 | 1.3
C=CCN1CC[C@]23c4c5ccc(O)c4O[C@H]2c2[nH]c4ccccc4c2C[C@@]3(O)[C@H]1C5 | 2.2
Oc1ccc2c3c1O[C@H]1c4[nH]c5c(ccc6ccccc65)c4C[C@@]4(O)[C@@H](C2)N(CC2CC2)CC[C@]314 | 0.9
Oc1ccc2c3c1O[C@H]1c4[nH]c5c(Br)cccc5c4C[C@@]4(O)[C@@H](C2)N(CC2CC2)CC[C@]314 | 1.7

target: Opioid receptors; mu & delta (Homo sapiens) (UniProt P41143+P35372); assay: Selectivity ratio was determined from Ke value of Opioid receptor mu 1 and Opioid receptor delta 1; format: protein assay; details: Cavia porcellus
Sequence (P35372 whole entry, looked up): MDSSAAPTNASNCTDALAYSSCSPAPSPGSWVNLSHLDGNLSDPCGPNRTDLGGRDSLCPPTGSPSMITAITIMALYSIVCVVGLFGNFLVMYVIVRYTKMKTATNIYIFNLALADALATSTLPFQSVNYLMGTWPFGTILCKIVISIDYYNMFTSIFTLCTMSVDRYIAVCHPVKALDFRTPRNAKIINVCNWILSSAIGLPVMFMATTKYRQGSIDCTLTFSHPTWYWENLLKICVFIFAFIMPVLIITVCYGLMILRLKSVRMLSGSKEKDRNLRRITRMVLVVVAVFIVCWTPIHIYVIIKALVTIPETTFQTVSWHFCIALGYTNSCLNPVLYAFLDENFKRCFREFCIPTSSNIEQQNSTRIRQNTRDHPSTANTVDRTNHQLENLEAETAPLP
Sequence (P41143 whole entry, looked up): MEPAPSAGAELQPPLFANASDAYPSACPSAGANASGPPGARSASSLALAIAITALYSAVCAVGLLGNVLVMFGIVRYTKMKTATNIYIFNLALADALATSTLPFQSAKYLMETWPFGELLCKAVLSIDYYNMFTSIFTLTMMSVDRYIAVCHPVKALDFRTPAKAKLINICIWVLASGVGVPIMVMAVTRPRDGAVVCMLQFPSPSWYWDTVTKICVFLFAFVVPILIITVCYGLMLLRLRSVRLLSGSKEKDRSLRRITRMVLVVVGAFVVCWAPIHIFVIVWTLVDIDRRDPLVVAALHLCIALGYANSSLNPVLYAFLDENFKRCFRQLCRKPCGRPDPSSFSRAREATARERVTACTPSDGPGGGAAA
Method in brief: (§5)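 Ratios of Ke values, μ/δ or κ/δ. Each Ke = [antagonist]/(IC50 ratio − 1). δ from DADLE in mouse vas deferens; μ (morphine) and κ (ethylketazocine) in guinea pig ileum. 15 min antagonist preincubation, n ≥ 3.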

Structure (SMILES) | Selectivity ratio
Oc1ccc2c3c1O[C@H]1c4[nH]c5c(F)cccc5c4C[C@@]4(O)[C@@H](C2)N(CC2CC2)CC[C@]314 | 67
C=CCN1CC[C@]23c4c5ccc(O)c4O[C@H]2c2[nH]c4ccccc4c2C[C@@]3(O)[C@H]1C5 | > 655
Oc1ccc2c3c1O[C@H]1c4[nH]c5c(ccc6ccccc65)c4C[C@@]4(O)[C@@H](C2)N(CC2CC2)CC[C@]314 | > 55
Oc1ccc2c3c1O[C@H]1c4[nH]c5c(Br)cccc5c4C[C@@]4(O)[C@@H](C2)N(CC2CC2)CC[C@]314 | 71

target: Opioid receptors; delta & kappa (Homo sapiens) (UniProt P41145+P41143); assay: Selectivity ratio was determined from Ke value of Opioid receptor kappa 1 and Opioid receptor delta 1; format: protein assay; details: Cavia porcellus; method in brief: as §5
Sequence (P41143 whole entry, looked up): as above
Sequence (P41145 whole entry, looked up): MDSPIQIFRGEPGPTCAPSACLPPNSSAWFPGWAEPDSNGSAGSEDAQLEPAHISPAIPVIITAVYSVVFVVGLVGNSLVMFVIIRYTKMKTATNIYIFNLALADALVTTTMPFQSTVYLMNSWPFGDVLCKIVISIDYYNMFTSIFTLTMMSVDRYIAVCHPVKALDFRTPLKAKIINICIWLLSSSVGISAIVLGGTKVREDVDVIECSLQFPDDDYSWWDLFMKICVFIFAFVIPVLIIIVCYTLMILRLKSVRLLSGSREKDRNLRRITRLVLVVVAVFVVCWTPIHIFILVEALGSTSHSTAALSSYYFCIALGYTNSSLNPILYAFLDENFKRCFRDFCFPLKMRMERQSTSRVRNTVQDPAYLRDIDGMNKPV

Structure (SMILES) | Selectivity ratio
Oc1ccc2c3c1O[C@H]1c4[nH]c5c(F)cccc5c4C[C@@]4(O)[C@@H](C2)N(CC2CC2)CC[C@]314 | > 951
C=CCN1CC[C@]23c4c5ccc(O)c4O[C@H]2c2[nH]c4ccccc4c2C[C@@]3(O)[C@H]1C5 | > 75
Oc1ccc2c3c1O[C@H]1c4[nH]c5c(ccc6ccccc65)c4C[C@@]4(O)[C@@H](C2)N(CC2CC2)CC[C@]314 | > 12
Oc1ccc2c3c1O[C@H]1c4[nH]c5c(Br)cccc5c4C[C@@]4(O)[C@@H](C2)N(CC2CC2)CC[C@]314 | > 121

target: Delta-type opioid receptor (Mus musculus) (UniProt P32300); assay: Opioid receptor delta antagonistic activity was measured by the displacement of DADLE in the mouse vas deferens at a concentration of 100 nM; format: functional; details: not given; method in brief: as §4

Structure (SMILES) | IC50 ratio
Oc1ccc2c3c1O[C@H]1c4[nH]c5c(F)cccc5c4C[C@@]4(O)[C@@H](C2)N(CC2CC2)CC[C@]314 | 287
C=CCN1CC[C@]23c4c5ccc(O)c4O[C@H]2c2[nH]c4ccccc4c2C[C@@]3(O)[C@H]1C5 | 93
Oc1ccc2c3c1O[C@H]1c4[nH]c5c(ccc6ccccc65)c4C[C@@]4(O)[C@@H](C2)N(CC2CC2)CC[C@]314 | 12.1
Oc1ccc2c3c1O[C@H]1c4[nH]c5c(Br)cccc5c4C[C@@]4(O)[C@@H](C2)N(CC2CC2)CC[C@]314 | 85

target: T1, Kappa-type opioid receptor; assay: Binding affinity was measured by the displacement of [3H]- EK in guinea pig brain membrane of opioid receptor kappa; format: cell membranes; details: not given; method in brief: as §2

Structure (SMILES) | pKi
Oc1ccc2c3c1O[C@H]1c4[nH]c5c(F)cccc5c4C[C@@]4(O)[C@@H](C2)N(CC2CC2)CC[C@]314 | 6.49
C=CCN1CC[C@]23c4c5ccc(O)c4O[C@H]2c2[nH]c4ccccc4c2C[C@@]3(O)[C@H]1C5 | 6.49
Oc1ccc2c3c1O[C@H]1c4[nH]c5c(Br)cccc5c4C[C@@]4(O)[C@@H](C2)N(CC2CC2)CC[C@]314 | 6.48

target: Kappa-type opioid receptor (Cavia porcellus) (UniProt P41144); assay: Antagonist potency was determined as the ratio of [antagonist] to (IC50 ratio-1) for Opioid receptor kappa 1; format: functional; details: not given; method in brief: as §1

Structure (SMILES) | Ke [nM]
Oc1ccc2c3c1O[C@H]1c4[nH]c5c(F)cccc5c4C[C@@]4(O)[C@@H](C2)N(CC2CC2)CC[C@]314 | > 333
C=CCN1CC[C@]23c4c5ccc(O)c4O[C@H]2c2[nH]c4ccccc4c2C[C@@]3(O)[C@H]1C5 | > 82
Oc1ccc2c3c1O[C@H]1c4[nH]c5c(ccc6ccccc65)c4C[C@@]4(O)[C@@H](C2)N(CC2CC2)CC[C@]314 | > 111
Oc1ccc2c3c1O[C@H]1c4[nH]c5c(Br)cccc5c4C[C@@]4(O)[C@@H](C2)N(CC2CC2)CC[C@]314 | > 143

target: T2, Mu-type opioid receptor (Cavia porcellus, UniProt P97266); assay: Binding affinity was measured by the displacement of [3H]- DAMGO in guinea pig brain membrane of Opioid receptor mu 1; format: cell membranes; details: not given; method in brief: as §2
T2 sequence (P97266 whole entry): as the sequence (P97266 whole entry) above

Structure (SMILES) | pKi
Oc1ccc2c3c1O[C@H]1c4[nH]c5c(F)cccc5c4C[C@@]4(O)[C@@H](C2)N(CC2CC2)CC[C@]314 | 7.31
C=CCN1CC[C@]23c4c5ccc(O)c4O[C@H]2c2[nH]c4ccccc4c2C[C@@]3(O)[C@H]1C5 | 6.98
Oc1ccc2c3c1O[C@H]1c4[nH]c5c(Br)cccc5c4C[C@@]4(O)[C@@H](C2)N(CC2CC2)CC[C@]314 | 7.54

target: Mu-type opioid receptor (Cavia porcellus) (UniProt P97266); assay: Opioid receptor mu 1 antagonistic activity was measured by the displacement of morphine in the guinea pig ileum at a concentration of 100 nM; format: functional, tissue-based; details: not given; method in brief: as §3

Structure (SMILES) | IC50 ratio
Oc1ccc2c3c1O[C@H]1c4[nH]c5c(F)cccc5c4C[C@@]4(O)[C@@H](C2)N(CC2CC2)CC[C@]314 | 5.3
C=CCN1CC[C@]23c4c5ccc(O)c4O[C@H]2c2[nH]c4ccccc4c2C[C@@]3(O)[C@H]1C5 | 1.1
Oc1ccc2c3c1O[C@H]1c4[nH]c5c(ccc6ccccc65)c4C[C@@]4(O)[C@@H](C2)N(CC2CC2)CC[C@]314 | 1.2
Oc1ccc2c3c1O[C@H]1c4[nH]c5c(Br)cccc5c4C[C@@]4(O)[C@@H](C2)N(CC2CC2)CC[C@]314 | 2.2

target: T2, Mu-type opioid receptor; assay: Binding affinity was measured by the displacement of [3H]- DAMGO in guinea pig brain membrane of opioid receptor mu; format: cell membranes; details: not given; method in brief: as §2

Structure (SMILES) | pKi
Oc1ccc2c3c1O[C@H]1c4[nH]c5c(F)cccc5c4C[C@@]4(O)[C@@H](C2)N(CC2CC2)CC[C@]314 | 7.31
C=CCN1CC[C@]23c4c5ccc(O)c4O[C@H]2c2[nH]c4ccccc4c2C[C@@]3(O)[C@H]1C5 | 6.98
Oc1ccc2c3c1O[C@H]1c4[nH]c5c(Br)cccc5c4C[C@@]4(O)[C@@H](C2)N(CC2CC2)CC[C@]314 | 7.54

target: Mu-type opioid receptor (Cavia porcellus) (UniProt P97266); assay: Opioid receptor mu antagonistic activity was measured by the displacement of morphine in the guinea pig ileum at a concentration of 100 nM; format: functional, tissue-based; details: not given; method in brief: as §3

Structure (SMILES) | IC50 ratio
Oc1ccc2c3c1O[C@H]1c4[nH]c5c(F)cccc5c4C[C@@]4(O)[C@@H](C2)N(CC2CC2)CC[C@]314 | 5.3
C=CCN1CC[C@]23c4c5ccc(O)c4O[C@H]2c2[nH]c4ccccc4c2C[C@@]3(O)[C@H]1C5 | 1.1
Oc1ccc2c3c1O[C@H]1c4[nH]c5c(ccc6ccccc65)c4C[C@@]4(O)[C@@H](C2)N(CC2CC2)CC[C@]314 | 1.2
Oc1ccc2c3c1O[C@H]1c4[nH]c5c(Br)cccc5c4C[C@@]4(O)[C@@H](C2)N(CC2CC2)CC[C@]314 | 2.2

Reference: ChEMBL document CHEMBL1124798, “Design of peptidomimetic delta opioid receptor antagonists using the message-address concept” (J Med Chem, 1990)
